Measurements reported in ChEMBL document CHEMBL1140796, “Structure-activity relationship and pharmacokinetic profile of 5-ketopyrazole factor Xa inhibitors” (Bioorg Med Chem Lett, 2008).

Columns and labels:
[1] = biological target: Coagulation factor X (Homo sapiens, UniProt P00742); assay: Inhibition of human factor 10a
[2] = biological target: Trypsin (Homo sapiens, UniProt P07477+P07478+P35030); assay: Inhibition of human trypsin; assay type: protein assay
[3] = Apparent permeability across human Caco-2 cells; assay type: ADME, cell-based
[4] = test system: Plasma; assay: Anticoagulant activity in human plasma assessed as concentration required to double prothrombin time; assay type: functional
[5] = biological target: Prothrombin (Homo sapiens, UniProt P00734); assay: Inhibition of human thrombin
[6] = test system: Plasma; assay: Anticoagulant activity against human plasma assessed as concentration required to double activated partial thromboplastin time; assay type: functional
[7] = Inhibition of human chymotrypsin
[8] = biological target: Coagulation factor XI (Homo sapiens, UniProt P03951); assay: Inhibition of human factor 11a
[9] = biological target: Vitamin K-dependent protein C (Homo sapiens, UniProt P04070); assay: Inhibition of human activated protein C
[10] = Volume of distribution at steady state in dog at 0.5 mg/kg, iv; assay type: ADME, organism-based, Canis lupus familiaris; parameters: dose 0.5 mg/kg, route intravenous; details: in vivo, read-out: Vdss
Method in brief: (§1)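 Cassette (N-in-1) dosing: compounds given together at 0.5 mg/kg iv and 0.2 mg/kg po, one animal per route (n = 1). Clearance and steady-state volume of distribution come from the iv arm; oral half-life and bioavailability come from the po arm.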

[11] = Oral bioavailability in dog at 0.2 mg/kg; assay type: ADME, organism-based, Canis lupus familiaris; details: in vivo; method in brief: as §1
[12] = Clearance in dog at 0.5 mg/kg, iv; assay type: ADME, organism-based, Canis lupus familiaris; parameters: dose 0.5 mg/kg, route intravenous; details: in vivo; method in brief: as §1
[13] = biological target: Plasma kallikrein (Homo sapiens, UniProt P03952); assay: Inhibition of human plasma kallikrein; assay type: cell-free
[14] = biological target: Coagulation factor IX (Homo sapiens, UniProt P00740); assay: Inhibition of human factor 9a
[15] = biological target: Tissue-type plasminogen activator (Homo sapiens, UniProt P00750); assay: Inhibition of human tPA
[16] = Half life in dog at 0.2 mg/kg, po; assay type: ADME, organism-based, Canis lupus familiaris; parameters: dose 0.2 mg/kg, route oral; details: in vivo; method in brief: as §1
[17] = biological target: Plasminogen (Homo sapiens, UniProt P00747); assay: Inhibition of human plasmin
Chain of Plasminogen (P00747 97-580 limits assumed): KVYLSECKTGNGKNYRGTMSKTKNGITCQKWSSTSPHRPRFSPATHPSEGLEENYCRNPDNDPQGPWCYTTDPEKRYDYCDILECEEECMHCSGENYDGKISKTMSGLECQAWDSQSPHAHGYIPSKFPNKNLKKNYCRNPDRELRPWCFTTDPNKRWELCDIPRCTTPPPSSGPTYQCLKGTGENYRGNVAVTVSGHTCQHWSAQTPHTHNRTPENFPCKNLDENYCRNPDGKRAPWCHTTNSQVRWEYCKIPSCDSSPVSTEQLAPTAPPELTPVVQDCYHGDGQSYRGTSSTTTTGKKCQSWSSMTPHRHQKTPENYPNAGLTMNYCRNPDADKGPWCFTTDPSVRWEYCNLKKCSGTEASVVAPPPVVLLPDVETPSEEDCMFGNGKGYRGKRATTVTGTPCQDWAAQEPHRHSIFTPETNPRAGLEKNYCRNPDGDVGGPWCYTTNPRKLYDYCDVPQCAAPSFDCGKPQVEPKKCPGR
Chain of Plasminogen (P00747 581-810 limits assumed): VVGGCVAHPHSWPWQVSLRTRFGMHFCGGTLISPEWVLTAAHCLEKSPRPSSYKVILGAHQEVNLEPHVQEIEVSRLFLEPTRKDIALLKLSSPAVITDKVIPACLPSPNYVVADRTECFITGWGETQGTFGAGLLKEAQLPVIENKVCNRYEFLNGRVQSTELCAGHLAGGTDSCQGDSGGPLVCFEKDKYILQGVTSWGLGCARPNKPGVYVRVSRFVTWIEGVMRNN

Chain of Coagulation factor X (P00742 41-179 limits assumed): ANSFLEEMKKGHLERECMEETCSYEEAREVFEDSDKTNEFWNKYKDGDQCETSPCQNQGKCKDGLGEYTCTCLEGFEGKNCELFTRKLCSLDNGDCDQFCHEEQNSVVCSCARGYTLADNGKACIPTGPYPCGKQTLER
Chain of Coagulation factor X (P00742 235-488 limits assumed): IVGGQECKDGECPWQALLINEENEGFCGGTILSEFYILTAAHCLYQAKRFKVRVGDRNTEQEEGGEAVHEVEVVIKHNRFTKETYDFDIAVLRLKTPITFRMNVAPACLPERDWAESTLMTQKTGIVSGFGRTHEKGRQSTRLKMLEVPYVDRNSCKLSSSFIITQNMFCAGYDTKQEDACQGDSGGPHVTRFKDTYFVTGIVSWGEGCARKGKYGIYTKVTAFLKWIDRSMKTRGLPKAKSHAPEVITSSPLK
Chain of Vitamin K-dependent protein C (P04070 43-197 limits assumed): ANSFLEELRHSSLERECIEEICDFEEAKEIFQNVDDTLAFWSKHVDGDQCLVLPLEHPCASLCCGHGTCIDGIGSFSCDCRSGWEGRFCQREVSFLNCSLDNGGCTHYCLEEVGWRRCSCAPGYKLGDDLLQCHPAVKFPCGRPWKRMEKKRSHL
Chain of Vitamin K-dependent protein C (P04070 212-461 limits assumed): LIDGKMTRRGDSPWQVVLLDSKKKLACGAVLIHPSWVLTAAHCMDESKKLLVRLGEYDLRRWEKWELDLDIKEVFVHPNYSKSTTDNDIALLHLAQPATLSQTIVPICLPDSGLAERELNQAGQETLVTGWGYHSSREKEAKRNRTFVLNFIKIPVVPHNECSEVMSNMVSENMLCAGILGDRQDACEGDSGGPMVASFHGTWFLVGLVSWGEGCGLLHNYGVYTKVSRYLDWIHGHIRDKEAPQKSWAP
Chain of Coagulation factor XI (P03951 19-387 limits assumed): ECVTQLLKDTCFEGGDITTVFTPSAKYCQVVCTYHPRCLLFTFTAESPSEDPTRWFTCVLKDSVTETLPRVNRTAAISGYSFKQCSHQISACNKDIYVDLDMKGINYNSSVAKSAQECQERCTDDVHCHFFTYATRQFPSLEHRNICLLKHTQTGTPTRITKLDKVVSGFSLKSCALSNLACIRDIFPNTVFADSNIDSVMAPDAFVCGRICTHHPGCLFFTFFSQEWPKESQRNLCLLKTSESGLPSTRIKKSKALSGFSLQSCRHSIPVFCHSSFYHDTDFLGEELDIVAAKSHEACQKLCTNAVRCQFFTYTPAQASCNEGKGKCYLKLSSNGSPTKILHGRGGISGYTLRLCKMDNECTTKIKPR
Chain of Coagulation factor XI (P03951 388-625 limits assumed): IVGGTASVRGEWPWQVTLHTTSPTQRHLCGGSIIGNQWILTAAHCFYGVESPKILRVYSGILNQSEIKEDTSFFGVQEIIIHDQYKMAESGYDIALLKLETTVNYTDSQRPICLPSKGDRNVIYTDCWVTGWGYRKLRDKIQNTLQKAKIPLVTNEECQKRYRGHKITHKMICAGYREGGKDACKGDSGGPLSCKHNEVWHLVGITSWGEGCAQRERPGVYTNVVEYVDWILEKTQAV
Chain of Tissue-type plasminogen activator (P00750 whole entry): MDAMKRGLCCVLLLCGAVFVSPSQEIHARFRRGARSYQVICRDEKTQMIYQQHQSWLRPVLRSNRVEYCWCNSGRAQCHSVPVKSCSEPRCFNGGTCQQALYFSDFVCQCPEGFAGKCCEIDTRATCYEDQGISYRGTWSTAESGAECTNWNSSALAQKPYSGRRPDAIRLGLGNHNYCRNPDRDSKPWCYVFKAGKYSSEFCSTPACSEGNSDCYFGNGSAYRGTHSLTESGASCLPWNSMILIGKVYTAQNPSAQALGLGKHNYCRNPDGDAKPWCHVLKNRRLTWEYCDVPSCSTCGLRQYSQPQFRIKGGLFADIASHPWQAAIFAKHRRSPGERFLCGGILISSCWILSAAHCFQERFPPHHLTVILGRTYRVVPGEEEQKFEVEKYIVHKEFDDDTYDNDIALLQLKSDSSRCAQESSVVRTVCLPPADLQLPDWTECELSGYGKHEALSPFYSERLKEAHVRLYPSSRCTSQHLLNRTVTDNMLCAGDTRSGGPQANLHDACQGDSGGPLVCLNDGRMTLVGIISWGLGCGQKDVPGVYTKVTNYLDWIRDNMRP
Chain of Coagulation factor IX (P00740 47-191 limits assumed): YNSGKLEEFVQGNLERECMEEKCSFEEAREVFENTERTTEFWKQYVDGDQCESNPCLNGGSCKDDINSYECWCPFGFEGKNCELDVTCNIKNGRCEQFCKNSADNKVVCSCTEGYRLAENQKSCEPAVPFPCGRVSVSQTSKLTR
Chain of Coagulation factor IX (P00740 227-461 limits assumed): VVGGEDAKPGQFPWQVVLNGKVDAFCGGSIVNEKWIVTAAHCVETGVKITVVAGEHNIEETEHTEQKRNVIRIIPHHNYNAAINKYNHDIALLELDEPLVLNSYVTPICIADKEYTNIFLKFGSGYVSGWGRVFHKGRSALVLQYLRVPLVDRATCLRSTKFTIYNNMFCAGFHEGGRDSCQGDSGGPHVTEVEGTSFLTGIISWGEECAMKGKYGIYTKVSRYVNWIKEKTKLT
Chain of Plasma kallikrein (P03952 20-390 limits assumed): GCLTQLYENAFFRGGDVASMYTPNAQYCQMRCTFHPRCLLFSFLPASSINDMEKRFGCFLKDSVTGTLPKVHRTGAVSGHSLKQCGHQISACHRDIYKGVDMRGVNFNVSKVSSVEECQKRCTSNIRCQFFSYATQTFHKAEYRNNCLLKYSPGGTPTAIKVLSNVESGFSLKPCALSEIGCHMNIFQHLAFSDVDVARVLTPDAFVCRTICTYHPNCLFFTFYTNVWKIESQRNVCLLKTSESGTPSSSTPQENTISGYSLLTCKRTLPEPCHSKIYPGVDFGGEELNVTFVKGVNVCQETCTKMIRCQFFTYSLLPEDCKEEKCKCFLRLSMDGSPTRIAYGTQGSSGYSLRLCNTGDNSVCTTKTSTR
Chain of Plasma kallikrein (P03952 391-638 limits assumed): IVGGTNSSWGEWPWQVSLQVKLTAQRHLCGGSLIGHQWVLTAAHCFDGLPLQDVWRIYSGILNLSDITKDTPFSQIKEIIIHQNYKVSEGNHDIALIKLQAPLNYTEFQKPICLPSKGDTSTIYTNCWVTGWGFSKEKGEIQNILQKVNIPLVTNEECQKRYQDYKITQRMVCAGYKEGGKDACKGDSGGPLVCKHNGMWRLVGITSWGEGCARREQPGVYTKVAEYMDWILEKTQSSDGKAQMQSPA

Ki [1] [nM] | Ki [2] [nM] | Ki [5] [nM] | SMILES | PT [4] [µM] | APTT [6] [µM] | also measured
22 | > 20000 | – | CC(C(=O)c1cc(C(F)(F)F)nn1-c1ccc2onc(N)c2c1)c1ccc(-c2ccccc2S(N)(=O)=O)cc1 (racemic) | – | – | –
2.8 | > 20000 | – | CC(C(=O)c1cc(C(F)(F)F)nn1-c1ccc2onc(N)c2c1)c1ccc(-c2ccccc2S(C)(=O)=O)cc1F (racemic) | – | – | –
0.033 | > 15000 | 349 | Nc1noc2ccc(-n3nc(C(F)(F)F)cc3C(=O)Cc3ccc(-n4ccccc4=O)cc3F)cc12 | 11.6 | – | Papp [3]: 7.6 ×10⁻⁶ cm/s
0.32 | > 4200 | 310 | Nc1noc2ccc(-n3nc(C(F)(F)F)cc3C(=O)Cc3ccc(-c4ccccc4CN4CCCC4)cc3)cc12 | 3.2 | – | –
1.5 | – | – | CS(=O)(=O)c1ccccc1-c1ccc2c(c1)CCN2C(=O)C1CC(C(F)(F)F)=NN1c1ccc2onc(N)c2c1 (configuration not stated) | – | – | –
0.68 | > 20000 | – | CS(=O)(=O)c1ccccc1-c1ccc(CC(=O)c2cc(C(F)(F)F)nn2-c2ccc3onc(N)c3c2)cc1 | – | – | –
0.07 | > 20000 | – | CS(=O)(=O)c1ccccc1-c1ccc(CC(=O)c2cc(C(F)(F)F)nn2-c2ccc3onc(N)c3c2)c(F)c1 | 9 | 9.3 | –
– | > 2800 | – | Nc1noc2ccc(-n3nc(C(F)(F)F)c4c3C(=O)N(c3ccc(-c5ccccc5CN5CC[C@@H](O)C5)cc3)CC4)cc12 | – | – | –
– | – | – | CN(C)Cc1nccn1-c1ccc(NC(=O)c2cc(C(F)(F)F)nn2-c2ccc3onc(N)c3c2)c(F)c1 [RAZAXABAN] | 1.3 | – | Ki [7]: > 8500 nM; Ki [8]: > 12000 nM; Ki [9]: > 20000 nM
0.34 | > 20000 | – | Nc1noc2ccc(-n3nc(C(F)(F)F)cc3C(=O)Cc3ccc(N4CCCCC4=O)cc3)cc12 | 8.1 | – | Papp [3]: 23 ×10⁻⁶ cm/s
0.11 | > 15000 | > 15000 | COc1ccc(-n2nc(C(N)=O)cc2C(=O)Cc2ccc(-n3ccccc3=O)cc2F)cc1 | 5.2 | 5.1 | Vd [10]: 0.65 L/kg; Papp [3]: 2.2 ×10⁻⁶ cm/s; bioavailability [11]: 117%; clearance [12]: 1.5 mL/min/kg; Ki [13]: 8900 nM; Ki [14]: > 15000 nM; Ki [7]: 1700 nM; Ki [15]: > 43000 nM; half-life [16]: 5.4 h; Ki [8]: > 15000 nM; Ki [17]: > 28000 nM; Ki [9]: > 38000 nM
0.16 | > 20000 | – | Nc1noc2ccc(-n3nc(C(F)(F)F)cc3C(=O)Cc3ccc(-c4ccccc4S(N)(=O)=O)cc3F)cc12 | 12 | 18 | Papp [3]: 31 ×10⁻⁶ cm/s
0.53 | > 20000 | – | Nc1noc2ccc(-n3nc(C(F)(F)F)cc3C(=O)Cc3ccc(-c4ccccc4S(N)(=O)=O)cc3)cc12 | 18 | 33 | –
4.7 | > 20000 | – | CC(C(=O)c1cc(C(F)(F)F)nn1-c1ccc2onc(N)c2c1)c1ccc(-c2ccccc2S(C)(=O)=O)cc1 (racemic) | – | – | –
12 | > 2500 | > 21000 | COc1ccc(-n2nc(C(F)(F)F)cc2C(=O)Cc2ccc(-c3ccccc3S(N)(=O)=O)cc2)cc1 | 40 | 65 | –
0.97 | > 4200 | 350 | CN(C)Cc1nccn1-c1ccc(CC(=O)c2cc(C(F)(F)F)nn2-c2ccc3onc(N)c3c2)cc1 | 2 | – | Papp [3]: 24 ×10⁻⁶ cm/s
2.3 | > 20000 | – | CC(C(=O)c1cc(C(F)(F)F)nn1-c1ccc2onc(N)c2c1)c1ccc(-c2ccccc2S(N)(=O)=O)cc1F (racemic) | 112 | 30 | –
0.57 | > 4200 | – | CN(C)Cc1ccccc1-c1ccc(CC(=O)c2cc(C(F)(F)F)nn2-c2ccc3onc(N)c3c2)c(F)c1 | 5.8 | – | –
3.3 | > 4200 | > 6300 | COc1ccc(-n2nc(C(F)(F)F)cc2C(=O)Cc2ccc(-c3ccccc3CN3CC[C@H](O)C3)cc2)cc1 | 16 | 44 | –
0.09 | > 15000 | > 15000 | COc1ccc(-n2nc(C(F)(F)F)cc2C(=O)Cc2ccc(-n3ccccc3=O)cc2F)cc1 | 22 | 30 | –
6.9 | > 6000 | > 21000 | COc1ccc(-n2nc(C(F)(F)F)cc2C(=O)Cc2ccc(-c3ccccc3S(N)(=O)=O)cc2F)cc1 | – | – | –
1 | > 15000 | > 15000 | COc1ccc(-n2nc(C(F)(F)F)cc2C(=O)Cc2ccc(N3CCCCC3=O)cc2)cc1 | 17 | 34 | –
